# A selection: hits, their analogues and other compounds. The true share with any hit is near 3.5%.
# Ecoli rRNA inh = inhibits bacterial ribosomal RNA function over humanized ribosomes; E. coli WT GFP vs humanized-ribosome RFP mutants, fluorescence, 24 h; stronger effect = lower value; DMSO median 0, no signal -100; GFP signal change (wild-type ribosome), % (test concentration not listed); 350,000 compounds, 1.6% hits; AID 720706;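 active = significant combined selectivity score with lowered wild-type GFP, culture density cut under 30%, mutant RFP and density less affected; inactive = any of these conditions unmet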
# Cneo AK release = causes C. neoformans cell lysis. 360,000 compounds, 0.2% hits. lysis activity, % at 15 µM. AID 651654. adenylate kinase release luminescence, 4 h; normalised: neutral wells 0, clomiphene wells 100;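 active = mean lysis activity across replicates of at least 80%, whatever share of replicates individually reach that level; inactive = mean lysis activity below 80%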
#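 Test system: log-phase Cryptococcus neoformans yeast cells; Quantity: yeast cell density of 5 × 10^6 cells/mL; Buffer or medium: YPD; Doses: single compound concentration per well; Timing: 4 h at 37 °C static, read 1 h later; Measured by: AK luminescence; Read-out basis: lysis from increased AK signal; Control set: Clomiphene as positive control.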
# FGF22 binding = shifts melting point of recombinant human FGF22; Q9HCT0; recombinant FGF22 thermal shift, SYPRO orange fluorescence; percent of sucrose octasulfate shift, DMSO zero; activity (Tm shift, normalised), % at 9.99 µM; 340,000 compounds, 1.5% hits; AID 651658;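 active = mean Tm shift, scaled 0 neutral to 100 positive control, at about 1.3% or above, every replicate too, limit read from the data; inconclusive = no clear call, values can overlap the other calls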
# Target sequence (Q9HCT0 whole entry, looked up): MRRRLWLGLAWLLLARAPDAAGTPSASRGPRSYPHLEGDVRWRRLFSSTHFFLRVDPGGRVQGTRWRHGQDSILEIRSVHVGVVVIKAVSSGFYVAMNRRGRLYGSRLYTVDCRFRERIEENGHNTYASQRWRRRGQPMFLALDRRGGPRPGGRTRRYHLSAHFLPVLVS
# Env fusion inh = HIV envelope-mediated fusion inhibition | AID 651610 | 360,000 compounds, 1.1% hits | inhibition, % at 12.3 µM | HeLa-JRFL Env/CEM21 cell fusion, luciferase;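 active = mean replicate inhibition score of at least 50 and every replicate individually at or above 50; inconclusive = only one of the two criteria met; inactive = mean below 50 and not all replicates reaching 50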;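 also: 0% = plate neutral controls and 100% = maraviroc near 300 nM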
# PGC1a acetyl inh = PGC1a acetylation modulation, inhibitor mode; inhibition, % at 15.6 µM; 350,000 compounds, 0.17% hits; U2OS PGC1a acetylation, AlphaScreen anti-acetyl-lysine; with virally co-expressed GCN5 acetyltransferase;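 active = every replicate shows inhibition of at least 40%; inconclusive = mean inhibition at least 40% but some replicate below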;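 also: 0% = neutral control wells and 100% = positive control wells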
# ERAP1 inh = ERAP1 (human) enzyme inhibition; recombinant ERAP1, Leu-AMC fluorescence, 60 min; Q9NZ08; inhibition, % at 10.7 µM; 340,000 compounds, 0.15% hits;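 active = mean replicate inhibition of at least 30%, or all replicates individually reaching that 30% level; inactive = mean below 30% and not every replicate reaching it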;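 also: 0% = neutral control wells and 100% = L-leucinethiol positive control wells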
# Starred values were filed as active, the others as inactive; ? = inconclusive; . = no result given.
SMILES,Ecoli rRNA inh,Cneo AK release,FGF22 binding,Env fusion inh,PGC1a acetyl inh,ERAP1 inh
Cc1ccc(N2C(=O)NC(=O)C(CCc3ccccn3)(Cc3ccc(F)cc3)C2=O)cc1 (centres undefined),.,.,0.4,57.7*,5.3,2.2
CC(O)C1C=CC=CC(=O)OC2CC3OC4C5OC5(C)C(O)CC4(COC(=O)C(O)C(C)CCO1)C2(C)C31CO1 (centres undefined),10.7,.,-0.3,69.7*,86.9*,-0.6
CC(C)(O)/C=C/C(=O)C(C)(O)C1C(O)CC2(C)C3CC=C4C(C=C(O)C(=O)C4(C)C)C3(C)C(=O)CC12C (centres undefined),12.5,.,-0.1,80.9*,.,-3.5
CC12CCC(O)CC1CCC1C2CCC2(C)C(C3=CC(=O)OC3)CCC12O (centres undefined),9.3,.,0.0,86.6*,79.9*,1.4
CCC(=Nc1ccc2c(c1)CCC2)c1c(O)n(C)c(=O)n(C)c1=O,.,-0.8,.,.,-7.4,.
C[C@]12C=CC(=O)C=C1CC[C@@H]1[C@@H]2CC[C@]2(C)C(=O)CC[C@@H]12,-22.9*,-7.4,0.1,.,0.4,3.6
COC1CC2C=C(C)C=CC=CC(=O)NC(c3ccccc3)CC=CCCC(O)CC(=O)C2=C1O (centres undefined),6.7,.,0.4,91.8*,.,0.4
O=C(O)c1cccc(NC(=O)N2C[C@H]3C[C@@H](C2)c2cccc(=O)n2C3)c1,6.0,-2.3,0.0,.,2.2,-1.0
COc1ccccc1N1C(=O)NC(=O)/C(=C/c2ccc3c(c2)Cc2ccccc2-3)C1=O,-1.3,.,43.5*,-14.3,.,1.8
O=C1NC(=O)C(=Cc2ccc(Sc3ccccc3)o2)C(=O)N1,.,-4.5,-0.3,-40.4,-11.5,3.0
CC1=CC2OC3CC4OC(=O)C=CC=CC(=O)OCCC(C)C(O)C(=O)OCC2(CC1)C4(C)C31CO1 (centres undefined),.,.,-0.1,?,77.4*,-1.7
COc1ccc(CC2C(=O)NC(C)C(=O)N(C)C3C(=O)N(C)C(Cc4ccc(O)c(c4)Oc4ccc(cc4)C3O)C(=O)NC(C)C(=O)NC(C)C(=O)N2C)cc1 (centres undefined),6.6,.,0.2,70.2*,76.1*,-1.3
C/C(=N\N1CCCCCC1)c1c(O)n(-c2ccc(C)cc2)c(=O)[nH]c1=O,7.6,0.4,43.6*,-0.6,-2.4,-1.9
COc1cc2c(cc1OC)CN(c1ccc([N+](=O)[O-])c(C(F)(F)F)c1)CC2,-18.8*,.,0.3,-9.0,.,0.9
O=C1NC(=O)C(=Cc2ccco2)C(=O)N1,22.0,1.8,43.7*,12.7,2.2,3.3
CCN(CC)P(=O)(Oc1ccccc1)Oc1ccccc1,-31.6*,5.5,0.2,9.6,-9.0,1.8
CCCC/C(C)=C/[C@@H](NP(=O)(c1ccccc1)c1ccccc1)c1ccccc1,-0.5,-1.4,0.6,84.1*,-9.7,-2.5
COc1cc(/C=C2\C(=O)NC(=O)N(c3ccccc3)C2=O)cc(OC)c1O,.,-5.3,.,-29.2,-2.2,.
CN1C(=O)N(C)C(=O)C2(Cc3cc(N)ccc3N3CCN(c4ccccc4F)CC32)C1=O (centres undefined),.,.,.,-54.8,.,.
O=c1[nH]c(=O)n(C2CCCCC2)c(O)c1C=NCCCn1ccnc1,.,-8.9,.,.,.,.
C[C@]12CC[C@H](O)C[C@H]1CC[C@@H]1[C@@H]2CC[C@]2(C)[C@@H](C3=CC(=O)OC3)CC[C@]12O,.,0.1,-0.1,?,21.1,-3.1
CN1CC[C@@]2(C)c3cc(O)ccc3N(C)[C@@H]12,-4.3,2.4,-0.7,2.5,22.7,-0.9
CCCC[C@@H](C)C[C@@H](C)C(=O)N(C)[C@@H](CC(C)C)C(=O)N[C@H](C(=O)N(C)[C@H](C(=O)N1C[C@@H](O)C[C@H]1C(=O)N1C(=O)C=C[C@@H]1C)C(C)C)C(C)OC(C)=O (some centres undefined),.,4.4,.,.,.,.
O=c1ccc2cc(OC3O[C@H](CO)[C@@H](O)[C@H](O)[C@H]3O)c(O)cc2o1 (some centres undefined),.,-1.5,-0.1,18.3,.,78.5*
CC(C)NS(=O)(=O)c1ccc(OCC(=O)N2CCN(Cc3ccc4c(c3)OCO4)CC2)c(Cl)c1,-2.7,-0.7,.,74.2*,4.8,-8.6
COC(=O)C1=C(c2ccc(F)cc2OCc2ccccc2)C[C@@H]2CC[C@H]1N2C(=O)NCc1ccc(F)cc1,3.5,3.5,0.0,1.8,7.4,2.3
CN(C)C1C(=O)C(C(N)=O)=C(O)C2(O)C(=O)C3=C(O)c4c(O)cccc4C(C)(O)C3C(O)C12 (centres undefined),1.4,0.7,-0.3,63.2*,13.3,8.4

# Screening results deposited in PubChem BioAssay by Broad Institute.
